ChEMBL document CHEMBL5108057, “Development of MAO-A and 5-HT2AR Dual Inhibitors with Improved Antidepressant Activity” (J Med Chem, 2022)
Calls of active or inactive are those of the source. The rule behind the calls is not given here.

How the values were obtained:
[1] = Bioavailability in Sprague-Dawley rat at 2 mg/kg, iv measured upto 1440 mins by LC-MS/MS analysis; format: ADME, organism-based; details: in vivo
[2] = MRT infinity in Sprague-Dawley rat at 10 mg/kg, IG measured upto 1440 mins by LC-MS/MS analysis; format: ADME, organism-based; details: in vivo, po
[3] = target: T1, Amine oxidase [flavin-containing] A (Homo sapiens, UniProt P21397); assay: Inhibition of MAO-A (unknown origin) using p-tyramine as substrate preincubated for 15 mins followed by substrate addition and measured after 15 mins by Amplex red fluorescence based microplate reader assay
T1 sequence (P21397 whole entry): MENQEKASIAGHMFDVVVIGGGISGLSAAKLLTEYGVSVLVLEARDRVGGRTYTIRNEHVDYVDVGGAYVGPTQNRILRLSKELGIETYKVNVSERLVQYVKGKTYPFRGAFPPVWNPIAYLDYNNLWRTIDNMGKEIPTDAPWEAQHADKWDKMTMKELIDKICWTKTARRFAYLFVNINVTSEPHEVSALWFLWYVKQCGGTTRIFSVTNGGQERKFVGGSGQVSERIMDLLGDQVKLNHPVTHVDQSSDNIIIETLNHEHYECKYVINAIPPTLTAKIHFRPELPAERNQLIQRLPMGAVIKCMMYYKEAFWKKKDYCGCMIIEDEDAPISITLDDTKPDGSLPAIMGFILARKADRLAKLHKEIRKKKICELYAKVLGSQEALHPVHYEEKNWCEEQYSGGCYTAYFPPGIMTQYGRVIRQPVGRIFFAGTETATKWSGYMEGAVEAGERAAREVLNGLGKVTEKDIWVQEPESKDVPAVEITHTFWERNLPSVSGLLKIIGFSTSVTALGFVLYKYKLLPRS

[4] = Toxicity in mouse assessed as toxic effect on kidney at 10 to 20 mg/kg by H and E staining based assay; format: organism-based; details: in vivo, dose 10-20 mg/kg
Method in brief: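 Mice given compound at 10 or 20 mg/kg, with fluoxetine 20 mg/kg as comparator. Paraffin tissue sections of 4 μm were cut. Staining: hematoxylin 5 min, 75% HCl-ethanol differentiation 30 s, eosin 2 min. Organs (liver, kidney, lung, heart, spleen) examined at ×400; hippocampus (CA1, CA3, DG) at ×200.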

Danio rerio = species on record: Danio rerio; assay: Antidepressant activity in reserpine-induced zebrafish AB depression model assessed as improved locomotion at 0.1 to 1 uM pretreated for 40 mins with reserpine followed by compound addition and measured for 7 days by novel tank test; format: functional, organism-based; details: dose 0.1-1 µM, time 7.0 day
Method in brief: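 Zebrafish were exposed to 10 mg/L reserpine for 40 min. Compound (0.1, 0.5, 1 μM) or fluoxetine (1 μM) was given 24 h later for 7 days. Fish kept at 28.5 °C on a 14 h light/10 h dark cycle. Open-field and novel tank tests were video-tracked for distance, velocity, immobility and time in the top. Mean ± SD, n = 6.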

PC-12 = assay: Neurocytoprotective activity against CORT-induced damage in rat PC-12 cells at 0.5 uM measured after 24 hrs by MTT assay; format: functional, cell-based
Method in brief: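 PC12 cells seeded at 5 × 10^4 cells/mL for 24 h. Medium was then replaced with compound (0.5–4.0 μM) plus 500 μM CORT (DMSO <1%) for 24 h. Viability was measured by MTT relative to the CORT model group.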

[5] = Cytotoxicity against human SH-SY5Y cells assessed as reduction in cell growth measured after 48 hrs by MTT assay; format: toxicity, cell-based
Method in brief: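 MTT assay: PC12, SH-SY5Y or L02 cells at 5.0 × 10^3 per well were grown for 24 h, treated with compound dilutions from 10 mM DMSO stocks, and cultured 48 h. MTT was then added for 4 h at 37 °C, formazan dissolved in DMSO, and absorbance read at 570 nm. Viability is relative to blank control; IC50 from three repeats. Media contained 10% FBS.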

[6] = Inhibition of 5-HT2AR mRNA expression in zebra fish AB assessed as fold decrease in 2 delta delta CT level at 1 uM by RT-qPCR method relative to control; format: functional, Danio rerio
Method in brief: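 Total RNA from zebrafish was extracted with Trizol and reverse-transcribed with MMLV. SYBR Green qPCR: 95 °C 2 min; 40 cycles of 95, 60 and 72 °C, 30 s each; then 72 °C for 5 min. 5-HT2AR was normalized to GAPDH by the 2^−ΔΔCT method; mean ± SD, n = 3.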

[7] = target: T2, Amine oxidase [flavin-containing] B (Homo sapiens, UniProt P27338); assay: Inhibition of MAO-B (unknown origin) using p-tyramine as substrate preincubated for 15 mins followed by substrate addition and measured after 15 mins by Amplex red fluorescence based microplate reader assay
T2 sequence (P27338 whole entry): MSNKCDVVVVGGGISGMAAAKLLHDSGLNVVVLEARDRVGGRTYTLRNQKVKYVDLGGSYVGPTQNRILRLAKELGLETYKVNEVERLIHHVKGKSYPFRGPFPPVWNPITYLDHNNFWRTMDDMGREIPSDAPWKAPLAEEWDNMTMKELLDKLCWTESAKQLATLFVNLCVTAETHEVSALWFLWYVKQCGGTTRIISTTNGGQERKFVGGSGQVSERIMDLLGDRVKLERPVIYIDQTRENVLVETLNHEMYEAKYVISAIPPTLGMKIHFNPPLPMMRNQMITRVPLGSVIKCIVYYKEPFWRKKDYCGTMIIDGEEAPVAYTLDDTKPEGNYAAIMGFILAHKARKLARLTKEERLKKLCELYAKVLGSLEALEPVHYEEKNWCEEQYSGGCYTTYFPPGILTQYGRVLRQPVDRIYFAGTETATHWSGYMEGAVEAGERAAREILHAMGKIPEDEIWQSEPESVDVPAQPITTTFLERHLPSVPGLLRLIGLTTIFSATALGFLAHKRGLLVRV

Mus musculus [8] = assay: Antidepressant activity in chronic unpredictable mild stress ICR mouse model assessed as increase in gluco-phagy at 10 to 20 mg/kg measured after 2 weeks by sugar preference test; format: functional, organism-based; details: dose 10-20 mg/kg
Method in brief: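 ICR mice received CUMS for 4 weeks: 11 stressors given randomly twice daily, 42 days in total. OFT: 5 min session scoring distance, speed, rearing and dejection. FST/TST: 6 min, with immobility scored over the last 4 min. Sucrose preference test was also run. Mean ± SD, n = 6.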

Homo sapiens = species on record: Homo sapiens; assay: Selectivity index, ratio of IC50 for inhibition of MAO-B (unknown origin) to IC50 for inhibition of MAO-A (unknown origin)
Method in brief: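 Amplex Red coupled assay. Test sample was preincubated with MAO-A or MAO-B at 37 °C for 15 min. p-Tyramine substrate working solution was added, with HRP converting the H2O2 formed to resorufin, for a further 15 min at 37 °C. Fluorescence read at Ex 545/Em 590 nm. […] SI = MAO-B IC50 / MAO-A IC50.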

Mus musculus [9] = assay: Antidepressant activity in reserpine-induced mouse hippocampal tissue model assessed as increase in 5-HT level at 10 to 20 mg/kg pretreated with reserpine for 3 days followed by compound addition on day 4 to 10 by HPLC analysis; format: functional; details: dose 10-20 mg/kg; time 6 day
[10] = AUC(0 to infinity) in Sprague-Dawley rat at 2 mg/kg, iv measured upto 1440 mins by LC-MS/MS analysis; format: ADME, organism-based; design: dose 2 mg/kg, time < 1440 min, route iv; details: in vivo

bioavailability [1]: 4.4%
MRT inf [2]: 4.94 h
IC50 [3]: 4 nM
IC50 [7]: 1050 nM
Ratio IC50 (Homo sapiens): 262
AUC(0-inf) [10]: 2320 ng·h/mL
Compound: O=C1c2ccccc2-c2nccc3cc(OCCCCCN4CCN(c5ccccc5F)CC4)cc1c23
Activity [4]: Non-Toxic
Activity (Danio rerio): Active
Activity (PC-12): Active
IC50 at 48 h [5]: > 10000 nM
fold change (FC) [6]: 0.014
Activity (Mus musculus [8]): Active
Activity (Mus musculus [9]): 579.92 ng/mL
